FN deposition inh – fibronectin deposition inhibition; inhibition, % at 12.6 µM; 0.086% of 350,000 active; AH1F fibroblasts, Alexa488-fibronectin deposition fluorescence, overnight;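 active = mean inhibition across replicates of 30% or more, regardless of how many single replicates reach that level; inconclusive = mean under 30% yet at least half of replicates reach 30%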;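 note: positive control wells lacked labelled fibronectin entirely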
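Material: AH1F fibroblasts assembling fluorescent fibronectin matrix; amount: 10000 AH1F cells/well; medium: DMEM, 2% serum; reagent: Alexa488-fibronectin, 24 nM final in well; dosing: single compound dose, delivered by pin transfer; incubation: 1 h adhesion, overnight exposure; detection: fluorescence after three HBSS washes, excitation 485 nm, emission 525 nm; measure: fibronectin deposition inhibition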
XiGFP reactiv – activators of X-chromosome reactivation in mouse fibroblasts; XiGFP mouse fibroblasts, % GFP-positive cells imaging, 3 d; cells co-treated with 5-aza-dC sensitizer; scaled so ellipticine positive control = 100%; activation, % at 7.58 µM; 0.055% of 360,000 active;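 active = mean normalized replicate activation at least 10% and every replicate at or above 10%; inconclusive = only one of the two criteria met; inactive = mean below 10% and not all replicates reach 10%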;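 note: 0% = median of on-plate neutral control wells and 100% = ellipticine 6 µM median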
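System: 68-5-11 XiGFP fibroblast line; Timing: 3 days compound exposure; Compound dosing: one concentration, pinned; Benchmarks: positive control ellipticine, 6 µM final; Buffer or medium: DMEM containing 5-aza-dC.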
F508del corr – correctors of CFTR F508del function in bronchial epithelial cells | CFBE cells, YFP halide quenching; stimulated with forskolin plus potentiator P3; % fluorescence drop versus neutral controls | 0.36% of 350,000 active | activity (quench increase), % at 7.58 µM;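 active = mean added fluorescence quench of at least 8% versus neutral control, with both replicates also reaching 8%; inconclusive = only one of the mean or replicate conditions met; inactive = mean below 8% and not both replicates reaching 8%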;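 note: cells transiently co-express mutant CFTR-F508del with the halide-sensitive YFP; corrector assay measuring rescue of mutant channel to the surface after 24 h compound exposure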
Cneo AK release – Cryptococcus neoformans lysis via adenylate kinase release. lysis activity, % at 15 µM. AID 651654. 0.2% of 360,000 active. C. neoformans lysis, adenylate kinase release luminescence, 4 h; normalised: neutral wells 0, clomiphene wells 100;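 active = mean lysis activity across replicates of at least 80%, whatever share of replicates individually reach that level; inactive = mean lysis activity below 80%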
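Schedule: static 4 h at 37 °C with compound, 1 h detection; system: C. neoformans cells; benchmarks: Clomiphene as positive control; buffer or medium: fresh YPD medium; measure: luminescence rise reflecting yeast cell lysis; measured by: luminescent adenylate kinase detection reagent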
PGC1a acetyl inh – lowers PGC1a acetylation signal in U2OS cells | 0.17% of 350,000 active | AlphaScreen anti-acetyl-lysine; with virally co-expressed GCN5 acetyltransferase | inhibition, % at 15.6 µM;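 active = every replicate shows inhibition of at least 40%; inconclusive = mean inhibition at least 40% but some replicate below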;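 note: 0% = neutral control wells and 100% = positive control wells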
DENV2 CPE rescue – DENV2-induced cell death inhibition. DENV2-infected cells, cytopathic effect rescue, plate reader. CPE inhibition, % at 9.99 µM. 1.7% of 350,000 active; in the data active = CPE inhibition above about 20%, passing the limit was not always enough; inconclusive = no clear call, values can overlap the other calls; tested in BHK-21 cells;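 note: 0% = median of neutral control wells and 100% = median of positive control wells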
An asterisk follows results filed as active; u = inconclusive; x = not tested or not shown. Rows were chosen to be rich in hits. Some 1.9% of all compounds tested hit in one or more screens of this group.

SMILES | FN deposition inh | XiGFP reactiv | F508del corr | Cneo AK release | PGC1a acetyl inh | DENV2 CPE rescue
CN1/C(=C\C=N\O)C(C)(C)c2ccccc21 | -2 | 0 | x | 2 | -6 | 5
Cc1cc(Br)c(OCc2ccc(C(=O)N/N=C3\CC(=O)CC(C)(C)C3)cc2)c(Br)c1 | -1 | 0 | 0 | x | x | 76*
CCN(C(=O)COc1ccc2ccc(=O)oc2c1)C1CCCCC1 | x | 0 | 18* | -3 | -4 | u
COc1ccc(S(=O)(=O)N(C)C[C@@H]2Oc3ccc(N(C)C)cc3CC(=O)N([C@H](C)CO)C[C@H]2C)cc1 | 7 | 0 | 1 | 0 | 4 | 30*
Cc1cccc(NC(=O)NC(C)CCc2ccccc2)c1 (stereo not drawn) | 1 | 0 | x | 0 | -11 | -2
O=C(Nc1ccccc1Cl)c1cc(C2CCCCN2C(=O)C2CCCCC2)on1 (stereo not drawn) | 2 | 0 | 1 | -1 | -3 | 9
O=C(c1ccc(F)cc1)N1CC(=O)N2[C@H](C1)[C@H](c1ccc(C3=CCCC3)cc1)[C@@H]2CO | x | 0 | -1 | x | 7 | 53*
C[C@H](CO)N1C[C@H](C)[C@H](CN(C)C(=O)Nc2ccc3c(c2)OCO3)Oc2ccc(NC(=O)Nc3ccc4c(c3)OCO4)cc2C1=O | x | 1 | 0 | -1 | 1 | -13
O=C(NC1CCCCC1)[C@@H]1[C@@H](CO)[C@@H]2Cn3c(cccc3=O)[C@H]1N2Cc1cccnc1 | -4 | 0 | x | 45 | x | 136*
Cc1ccc(-c2ccc(CN3C(C(C)C)C(=O)N(Cc4cn(Cc5ccco5)nn4)CCS3(=O)=O)cc2)cc1 (stereo not drawn) | 7 | 0 | 1 | -3 | 3 | 28*
O=C(Nc1ccc(F)cc1)N1CCCCN2[C@H](C1)[C@H](c1ccc(-c3cccc(F)c3)cc1)[C@@H]2CO | x | 1 | 8.9* | -3 | 6 | u
O=C(C[C@H]1CC[C@@H](NC(=O)C2CCC2)[C@H](CO)O1)NCc1ccccc1Cl | x | 0 | 3 | -2 | 1 | -5
NS(=O)(=O)c1ccc(NNC(=O)c2ccc(Br)o2)c([N+](=O)[O-])c1 | 12 | 0 | 8.0* | 1 | 12 | 10
CC(Nc1nc(-c2ccc3c(c2)NC(=O)CO3)cs1)c1ccccc1 (stereo not drawn) | x | 0 | x | x | -9 | 7
Cc1noc(C)c1NC(=O)N(C)C[C@@H]1Oc2ccc(NC(=O)NC3CCCCC3)cc2C(=O)N([C@@H](C)CO)C[C@H]1C | -7 | -1 | 2 | 1 | 2 | 9
Cc1ccc(S(=O)(=O)NCc2c(Cl)cccc2Oc2ccccc2)cc1 | x | x | x | 0 | -21 | x
CC(=O)c1cc(NC(=O)c2cccc(C(F)(F)F)c2)c(=O)oc1C | -23 | 0 | 11* | x | 0 | x
O=C(Cc1cccnc1)N1CC(=O)N2[C@H](C1)[C@H](c1ccc(C3=CCCC3)cc1)[C@@H]2CO | 6 | 0 | -4 | x | 23 | 36*
COc1ccc(C(=O)/C=C/C(=O)N(Cc2ccccc2)C(C(=O)NC2CCCCC2)c2ccncc2)c(O)c1 (stereo not drawn) | -3 | 0 | 3 | 2 | -5 | 41*
COc1ccc(NC(=O)Nc2ccc3c(c2)CC(=O)N([C@H](C)CO)C[C@@H](C)[C@@H](CN(C)S(=O)(=O)c2ccc(C)cc2)O3)cc1 | x | 0 | 3 | x | 9 | x
CCOP(=O)(c1ccccc1)C(O)c1ccc(F)cc1 (stereo not drawn) | -11 | 0 | x | x | x | x
Cc1ccc(-c2cnc3c(c2)C(=O)N([C@H](C)CO)C[C@H](C)[C@H](CN(C)C(=O)Cc2ccccc2)O3)cc1 | x | -1 | -1 | -1 | -13 | 76*
COc1ccc(S(=O)(=O)N2CCOCC2)cc1NC(=O)Cc1ccsc1 | 2 | 0 | -1 | 4 | -6 | 3
CC(C(=O)O)N(C(=O)c1ccccc1)c1ccc(F)cc1 (stereo not drawn) | 1 | 0 | 10* | 2 | 6 | 0
CCN(CC)CCn1c2c(c(SCC(=O)Nc3ccc(F)c(F)c3)nc1=O)CCC2 | -3 | 0 | 9.2* | -1 | -2 | -3
C[C@H](CO)N1C[C@H](C)[C@H](CN(C)C(=O)Nc2ccc(F)cc2)Oc2c(NC(=O)C3CC3)cccc2C1=O | x | 0 | -3 | 4 | 8 | 35*
C[C@H](CO)N1C[C@H](C)[C@@H](CN(C)Cc2ccc(Oc3ccccc3)cc2)Oc2ccc(NC(=O)Nc3ccc4c(c3)OCO4)cc2C1=O | 0 | 0 | -2 | 101* | -13 | -9
O=C(c1ccccc1)N1CC[C@@H]2[C@H]1c1cc(C#CC3CCCCC3)ccc1N[C@@H]2CO | 2 | 0 | -1 | x | -5 | 52*
